This passage reports pKa and logP results from ChEMBL document CHEMBL1133005, “Improving the oral bioavailability of the iron chelator HBED by breaking the symmetry of the intramolecular H-bond network” (J Med Chem, 2000).

Common to all, as to type: physicochemical
Data set [1] can be described thus: Evaluated for ionization constant (pKa4) by titrations performed in presence of MeOH solvent at a dielectric constant of 78. Conditions: MeOH cosolvent; read-out: pKa4.
Data set [2] in a line: Evaluated for ionization constant (pKa1) by titrations performed in absence of a cosolvent at a dielectric constant of 78. Conditions: no cosolvent, dielectric constant 78; read-out: pKa1.
Data set [3] can be described thus: Evaluated for ionization constant (pKa4) by titrations performed in presence of MeOH solvent at a dielectric constant of 56. Conditions: MeOH cosolvent; read-out: pKa4. In a few lines: (§1)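 pH-metric titration in mixed water/cosolvent media (MeOH or EtOH, depending on the ligand) at several cosolvent proportions, each proportion setting the dielectric constant. Electrode calibrated with pH 7.00 phosphate buffer and standardized after a blank titration by a nonlinear semiempirical fit. Readings were converted to pcH to give concentration-scale constants.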

Data set [4] is described as follows: Partition coefficient (logP). Conditions: octanol/water. A digest of the protocol:
(§2)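 Free-ligand partition coefficients are measured by the pH-metric technique. This uses two linked titrations: a normal aqueous titration, then a two-phase titration in the presence of the partition solvent.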

Data set [5] can be described thus: Evaluated for ionization constant (pKa5) by titrations performed in presence of MeOH solvent at a dielectric constant of 56. As to conditions: MeOH cosolvent; read-out: pKa5. In a few lines: (§3)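 Potentiometric pH titration. The electrode is calibrated with pH 7.00 phosphate buffer. A blank titration before each set standardizes the electrode by a nonlinear semiempirical equation, and readings are converted to the concentration scale pcH = −log[H+]. Runs use varying amounts of MeOH or EtOH cosolvent, and aqueous pKa values are extrapolated by the Yasuda–Shedlovsky method. Low pKa values (pH < 2) are determined by spectrophotometric titration.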

Data set [6] is described as follows: Evaluated for ionization constant (pKa2) by titrations performed using method of Yasuda and Shedlovsky. Conditions: read-out: pKa2. A digest of the protocol:
(§4)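 Aqueous constants were extrapolated by the Yasuda–Shedlovsky method from pH-metric titrations run at several MeOH or EtOH cosolvent levels. Electrode calibrated with pH 7.00 phosphate buffer and standardized after a blank titration. Values are expressed on the pcH (-log[H+]) concentration scale.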

Data set [7] is described as follows: Evaluated for ionization constant (pKa3) by titrations performed in presence of MeOH solvent at a dielectric constant of 49. Conditions: MeOH cosolvent; read-out: pKa3. In a few lines: as §1
A short description of data set [8]: Partition coefficient (logP) (cyclohexane). In a few lines: as §2
A short description of data set [9]: Evaluated for ionization constant (pKa3) by titrations performed in presence of MeOH solvent at a dielectric constant of 62. Conditions: MeOH cosolvent; read-out: pKa3. A digest of the protocol: as §1
Data set [10] can be described thus: Evaluated for ionization constant (pKa5) by titrations performed using the method of Yasuda and Shedlovsky. As to conditions: read-out: pKa5. A digest of the protocol: as §3
Data set [11] is described as follows: Evaluated for ionization constant (pKa5) by titrations performed in presence of MeOH solvent at a dielectric constant of 49. As to conditions: MeOH cosolvent; read-out: pKa5. A digest of the protocol: as §3
The nature of data set [12]: Evaluated for ionization constant (pKa4) by titrations performed using the method of Yasuda and Shedlovsky. As to conditions: read-out: pKa4. A digest of the protocol: as §3
Data set [13] can be described thus: Evaluated for ionization constant (pKa2) by titrations performed in presence of MeOH solvent at a dielectric constant of 56. Conditions: MeOH cosolvent, dielectric constant 56; read-out: pKa2. In a few lines: as §1
A short description of data set [14]: Evaluated for ionization constant (pKa3) by titrations performed using the method of Yasuda and Shedlovsky. As to conditions: read-out: pKa3. A digest of the protocol:
as §4

Data set [15] can be described thus: Partition coefficient (logP) (chloroform). In a few lines: as §2
Data set [16] in a line: Evaluated for ionization constant (pKa4) by titrations performed in presence of MeOH solvent at a dielectric constant of 62. As to conditions: MeOH cosolvent; read-out: pKa4. In a few lines: as §1
Data set [17] is described as follows: Evaluated for ionization constant (pKa3) by titrations performed in absence of cosolvent and at a dielectric constant of 78. As to conditions: no cosolvent; read-out: pKa3.
The nature of data set [18]: Evaluated for ionization constant (pKa2) by titrations performed in absence of cosolvent and at a dielectric constant of 78. As to conditions: no cosolvent, dielectric constant 78; read-out: pKa2.
Data set [19] is described as follows: Evaluated for ionization constant (pKa2) by titrations performed in presence of MeOH solvent at a dielectric constant of 62. As to conditions: MeOH cosolvent, dielectric constant 62; read-out: pKa2. In a few lines:
as §1

A short description of data set [20]: Evaluated for ionization constant (pKa3) by titrations performed in presence of MeOH solvent at a dielectric constant of 56. As to conditions: MeOH cosolvent; read-out: pKa3. In a few lines:
as §1

A short description of data set [21]: Evaluated for ionization constant (pKa5) by titrations performed in presence of MeOH solvent at a dielectric constant of 62. As to conditions: MeOH cosolvent; read-out: pKa5. In a few lines:
as §3

Data set [22] is described as follows: Evaluated for ionization constant (pKa2) by titrations performed in presence of MeOH solvent at a dielectric constant of 49. Conditions: MeOH cosolvent, dielectric constant 49; read-out: pKa2. A digest of the protocol: as §1
The nature of data set [23]: Evaluated for ionization constant (pKa4) by titrations performed in presence of MeOH solvent at a dielectric constant of 49. As to conditions: MeOH cosolvent; read-out: pKa4. In a few lines: as §1
Data set [24] can be described thus: Evaluated for ionization constant (pKa3) by titrations performed in the presence of EtOH at a dielectric constant of 63. Conditions: EtOH cosolvent; read-out: pKa3. A digest of the protocol:
as §1

Data set [25] in a line: Evaluated for ionization constant (pKa4) by titrations performed in the presence of EtOH at a dielectric constant of 63. As to conditions: EtOH cosolvent; read-out: pKa4. A digest of the protocol:
as §1

A short description of data set [26]: Evaluated for ionization constant (pKa5) by titrations performed in absence of cosolvent and at a dielectric constant of 78. Conditions: no cosolvent; read-out: pKa5. In a few lines:
as §3

Data set [27] is described as follows: Evaluated for ionization constant (pKa4) by titrations performed in absence of cosolvent and at a dielectric constant of 78. Conditions: no cosolvent; read-out: pKa4.
Data set [28] can be described thus: Evaluated for ionization constant (pKa2) by titrations performed in the presence of EtOH at a dielectric constant of 63. Conditions: EtOH cosolvent, dielectric constant 63; read-out: pKa2. A digest of the protocol: as §1
The nature of data set [29]: Evaluated for ionization constant (pKa1) by titrations performed in absence of cosolvent and at a dielectric constant of 78. As to conditions: no cosolvent, dielectric constant 78; read-out: pKa1.

For `COC(=O)CN(CCN(CC(=O)[O-])Cc1ccccc1O)Cc1ccccc1O.[Na+]`, the pKa in data set [1] was 2.61; in data set [2] it was 12.1; in data set [3], 2.77; in data set [5] it was 0.97; in data set [6], 11.5; in data set [7], 7.41. The pKa stood at 7.56 in data set [9]; 1.3 in [10]; 0.9 in [11]; 2.49 in [12]; 12.1 in data set [13]; 7.68 in data set [14]. Besides, the pKa in [16] was 2.68; in data set [17] it was 7.67; in [18], 10.9; in data set [19], 11.8; in data set [20] it was 7.48; in data set [21] it was 1.15. The results for the pKa in data set [22] and in data set [23] were 12.2 and 2.94, respectively. Moreover, the logP in data set [4] is 0.5; in data set [8], under -2; in data set [15], -0.29.
For the compound `CCOC(=O)CN(CCN(CC(=O)[O-])Cc1ccccc1O)Cc1ccccc1O.[Na+]`, the pKa was found to be 7.5 in [24]; 2.75 in [25]; 0.9 in data set [26]; 2.91 in data set [27]; 11.4 in data set [28]; 7.64 in [17]. Also, the pKa in data set [29] is 12.3; in [18] it was 10.9. Besides, the values for the logP in data set [4], in [8] and in data set [15] were 1.15, -1.3 and 0.18, respectively.

Usually logP stands for a log measure of how a compound divides between an organic and an aqueous phase. A low value points to lower lipophilicity.
